# Active and inactive are the calls of the source.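 Rule for the calls, unless noted: active = growth inhibition above 25% in both replicates, a cutoff set 3 SD above the mean; inconclusive = above 25% in only one replicate; inactive = the rest.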
# Assay: MRP1 drug-resistance reversers in H69AR cells – cell-based, doxorubicin co-treatment, pilot screen (AID 601;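 active = viability loss from added drug above about 55%, and viability with drug at most 40%, in both replicates, limit read from the data, passing the limit was not always enough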)
# Conditions: H69AR cells + 2 uM doxorubicin, CellTiter-Glo, 72 h; at 10 µM; stronger effect = higher value
row,Compound,differential viability (reversal)
1,OCCNc1ncnc2c1c(-c1ccccc1)c(-c1ccccc1)n2Cc1ccco1,23.7% (inactive)
2,CC(C)(C)C1CCc2onc(C(=O)Nc3cnn(Cc4ccc(F)cc4)c3)c2C1 (centres undefined),-17.6% (inactive)
3,O=C(CSc1nnnn1-c1ccccc1)Nc1nsc(-c2ccc(Cl)cc2)n1,-0.79% (inactive)
4,Cc1csc(NC(=O)c2sc3nc(-c4cccs4)ccc3c2N)n1,-12.4% (inactive)

# Same assay, conditions: H69AR cells + 2 uM doxorubicin, CellTiter-Glo, 72 h; measured here: viability with 2 uM doxorubicin; at 10 µM; stronger effect = lower value
row,Compound,viability [%]
1,OCCNc1ncnc2c1c(-c1ccccc1)c(-c1ccccc1)n2Cc1ccco1,48.8
2,CC(C)(C)C1CCc2onc(C(=O)Nc3cnn(Cc4ccc(F)cc4)c3)c2C1 (centres undefined),50.6
3,O=C(CSc1nnnn1-c1ccccc1)Nc1nsc(-c2ccc(Cl)cc2)n1,54.8
4,Cc1csc(NC(=O)c2sc3nc(-c4cccs4)ccc3c2N)n1,60.3

# Same assay, conditions: H69AR cells, CellTiter-Glo, 72 h; compound alone cytotoxicity; at 10 µM
row,Compound,viability [%]
1,OCCNc1ncnc2c1c(-c1ccccc1)c(-c1ccccc1)n2Cc1ccco1,72.4
2,CC(C)(C)C1CCc2onc(C(=O)Nc3cnn(Cc4ccc(F)cc4)c3)c2C1 (centres undefined),32.9
3,O=C(CSc1nnnn1-c1ccccc1)Nc1nsc(-c2ccc(Cl)cc2)n1,54
4,Cc1csc(NC(=O)c2sc3nc(-c4cccs4)ccc3c2N)n1,47.9

# Assay: yeast transport mutant growth inhibition pilot in 384-well plates, post-Golgi transport modulator project (AID 636; in the data active = inhibition above about 31%)
# Conditions: absorbance 615 nm, about 18 h, stronger effect = higher value
row,Compound,inhibition
1,OCCNc1ncnc2c1c(-c1ccccc1)c(-c1ccccc1)n2Cc1ccco1,-5.66% (inactive)
2,CC(C)(C)C1CCc2onc(C(=O)Nc3cnn(Cc4ccc(F)cc4)c3)c2C1 (centres undefined),0% (inactive)
3,CC[C@@H]1C(=O)OC[C@@H]1Cc1cncn1C,-3.12% (inactive)
4,O=C(CSc1nnnn1-c1ccccc1)Nc1nsc(-c2ccc(Cl)cc2)n1,0.39% (inactive)
5,Cc1csc(NC(=O)c2sc3nc(-c4cccs4)ccc3c2N)n1,0% (inactive)

# Assay: growth suppression of yeast trafficking mutant, preliminary HTS, modulators of trafficking downstream of Golgi apparatus project, 1536-format plate, OD 615 nm (AID 637; in the data active = inhibition above about 30%)
# Conditions: yeast transport mutant growth, absorbance 615 nm, 18 h; stronger effect = higher value
row,Compound,inhibition
1,OCCNc1ncnc2c1c(-c1ccccc1)c(-c1ccccc1)n2Cc1ccco1,15.7% (inactive)
2,CC(C)(C)C1CCc2onc(C(=O)Nc3cnn(Cc4ccc(F)cc4)c3)c2C1 (centres undefined),3.02% (inactive)
3,CC[C@@H]1C(=O)OC[C@@H]1Cc1cncn1C,-5.5% (inactive)
4,O=C(CSc1nnnn1-c1ccccc1)Nc1nsc(-c2ccc(Cl)cc2)n1,3.33% (inactive)
5,Cc1csc(NC(=O)c2sc3nc(-c4cccs4)ccc3c2N)n1,-6.35% (inactive)

# Assay: S. cerevisiae growth inhibition in permissive medium (OD615), pilot counter-assay for S. cerevisiae lifespan shortening project, permissive growth control (AID 705)
# Conditions: OD615, 24 h, at 10 µM, stronger effect = higher value
# In short: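 System: S. cerevisiae with engineered DeaD lifespan system. Medium: SC raffinose/galactose permissive medium. Doses: single compound dose of 10 µM, 0.25% DMSO final. Schedule: 24 h exposure, 30 °C. Measured by: OD615 turbidity read. Read-out: growth inhibition.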
row,Compound,growth inhibition
1,CCCOc1cccc(C(=O)Nc2cccnc2)c1,-6.8% (inactive)
2,COc1ccc(-c2n[nH]c(C)c2-c2cnn(-c3ccccc3)c2)c(O)c1,5.3% (inactive)
3,COc1ccc(OC)c(NC(=O)C2CCC(CNc3c(N4CCC(C)CC4)c(=O)c3=O)CC2)c1 (centres undefined),-5.59% (inactive)
4,COC(=O)c1c(NC(=O)C2CC2)sc2c1CCCC2,4.15% (inactive)
5,CC(C)Oc1ccc(NC(=O)Oc2ccccc2)cc1,-4.28% (inactive)
6,COCCNc1oc(-c2ccccc2Cl)nc1C#N,-7.99% (inactive)
7,O=c1c2ccccc2nc(N2CCN(c3ccccc3)CC2)n1Cc1ccccc1,-18.7% (inactive)
8,CCC(Sc1nc2c(cnn2-c2ccccc2)c(=O)[nH]1)C(=O)OC (centres undefined),-17.3% (inactive)
9,Cn1c(-n2c(CCCN3C(=O)c4ccccc4C3=O)nc3ccccc3c2=O)nc2ccccc21,-1.74% (inactive)
10,CCOC(=O)C1Cn2c(nc3c(c2=O)C2(CCCC2)Cc2ccccc2-3)S1 (centres undefined),-15.5% (inactive)
11,COC(=O)c1ccc(CSc2ccc3nnc(-c4cccc(F)c4)n3n2)o1,6.12% (inactive)
12,CCOc1ccccc1C(=O)Nc1ccc2nc(N3CCN(c4ncccn4)CC3)cc(C)c2c1,5.8% (inactive)
13,O=C(O)CC1C(=O)NCCN1C/C=C/c1ccccc1 (centres undefined),-17.1% (inactive)
14,CCN1CCN(CC(=O)Nc2cccc(C)c2)C(=O)C1=O,-9.91% (inactive)
15,CCCCOc1ccccc1C1NC(=O)NC(C)=C1C(=O)OCCOC (centres undefined),-16% (inactive)
16,Brc1ccc(-c2nnc3ccc(N4CCN(c5ccccc5)CC4)nn23)cc1,7.94% (inactive)

row,Compound,growth inhibition
1,CN1CSC2=C(C#N)C(c3cccc(OCc4ccccc4)c3)CC(=O)N2C1 (centres undefined),-5.43% (inactive)
2,COc1ccccc1-n1c(CNC(=O)c2ccccc2)nnc1SCC(=O)Nc1nnc(C)s1,3.6% (inactive)
3,Cn1cccc1Cc1nnc(SCC(=O)Nc2ccc3c(c2)OCCO3)n1CCc1ccccc1,6.56% (inactive)
4,CN(Cc1ccccc1)c1oc(COc2ccccc2F)nc1C#N,-1.62% (inactive)
5,CCOC(=O)c1cc2c(=O)n3ccccc3nc2n(Cc2ccco2)c1=NC(=O)c1cccnc1,-1.49% (inactive)
6,CCOC(=O)c1[nH]c(C)c(C(=O)N2CCOCC2)c1C,-6.62% (inactive)
7,CCCOC(=O)c1ccc(NC(=O)CCC(=O)OCC)cc1,-2.93% (inactive)
8,COC(=O)CSc1nc2ccc(NC(=O)CSc3nnnn3Cc3ccccc3)cc2s1,-3.46% (inactive)
9,Cc1ccc(C)c(C(=O)Nc2c(C(N)=O)oc3ccccc23)c1,-5.56% (inactive)
10,C(#Cc1ccccc1)CN1CCN(c2ccccn2)CC1,-7.33% (inactive)
11,COc1cc(OC)c(NC(=O)CS(=O)(=O)Cc2nc(-c3ccc(C)cc3)oc2C)cc1Cl,-22.6% (inactive)
12,COc1cccc(CSc2nc3sc(C)c(C)c3c(=O)n2Cc2ccco2)c1,6.35% (inactive)
13,Cc1noc(/C=C/NCc2cccnc2)c1S(=O)(=O)N(C)CC(=O)N1CCc2ccccc21,-10.2% (inactive)
14,O=C(CCS(=O)(=O)c1cccc2nonc12)N1CC(=O)N(CCc2ccccc2)C(=O)C1,-5.67% (inactive)
15,COc1ccc(-c2noc(-c3cc(C)cc(C)c3)n2)cc1OC,-16.5% (inactive)
16,Cc1ccc(-c2nn(-c3ccccc3)cc2C2SCC(=O)N2Cc2ccccc2)o1 (centres undefined),-17.1% (inactive)

# From PubChem BioAssay
